# ChEMBL document CHEMBL4311940, “Design, Synthesis, and Biological Evaluation of 4-Methyl Quinazoline Derivatives as Anticancer Agents Simultaneously Targeting Phosphoinositide 3-Kinases and Histone Deacetylases” (J Med Chem, 2019)
# Tests used:
# Huh-7 = test: Antiproliferative activity against human HuH7 cells after 96 hrs by MTT assay; type: functional, cell-based; details: Huh-7, 96 h
# [1] = Tmax in ICR mouse at 30 mg/kg, po measured after 0.083 to 24 hrs by LC/MS/MS analysis; type: ADME, organism-based; details: in vivo
# Procedure, shortened: (§1)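 Male-unspecified ICR mice, 3 per group iv (3 mg/kg in 10% DMSO/saline) and 5 per group po (30 mg/kg in 0.5% cmc/0.3% Tween 80). Blood sampled 0.033 (iv) or 0.083 (po) to 24 h. Plasma extracted with acetonitrile, analysed by LC/MS/MS; noncompartmental analysis.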
# [2] = Apparent volume of distribution in ICR mouse at 3 mg/kg, iv measured after 0.033 to 24 hrs by LC/MS/MS analysis; type: ADME, organism-based; details: in vivo, read-out: Vz
# Procedure, shortened: (§2)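 ICR mice; iv 3 mg/kg in 10% DMSO/saline (3 mice/group), blood at 0.033, 0.083, 0.25, 0.5, 1, 2, 4, 8, 12, 24 h; po 30 mg/kg as 0.5% cmc/0.3% Tween 80 suspension (5 mice/group), blood at 0.083–24 h. Plasma extracted with acetonitrile, LC/MS/MS; parameters by noncompartmental analysis.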
# [3] = Mutagenicity in Salmonella typhimurium TA100 at 5 to 500 ug/plate in presence of s9 mix by Ames test; type: toxicity, subcellular; details: salmonella enterica subsp. enterica serovar typhimurium
# Procedure, shortened: (§3)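 Plate incorporation method at 5, 50 and 500 μg/plate, with and without S9 activation. At least three plates per dose, incubated 72 h at 37 °C, revertants counted. Mean revertants compared with vehicle and positive controls.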
# U-87 MG = test: Antiproliferative activity against human U87 cells after 96 hrs by MTT assay; type: functional, cell-based, U-87MG ATCC
# [4] = Mutagenicity in Salmonella typhimurium TA1535 at 5 to 500 ug/plate in presence of s9 mix by Ames test; type: toxicity, subcellular; details: salmonella enterica subsp. enterica serovar typhimurium; procedure, shortened: as §3
# [5] = Mutagenicity in Salmonella typhimurium TA97 at 5 to 500 ug/plate in presence of s9 mix by Ames test; type: toxicity, subcellular; details: salmonella enterica subsp. enterica serovar typhimurium; procedure, shortened: as §3
# HCT-116 [6] = test: Induction of apoptosis in human HCT116 cells assessed as late apoptotic cells at 500 nM after 48 hrs by Annexin V-FITC/propidium iodide staining-based flow cytometric analysis (reference value: 3.87%); type: functional
# HCT-116 [7] = test: Induction of apoptosis in human HCT116 cells assessed as late apoptotic cells at 20 nM after 48 hrs by Annexin V-FITC/propidium iodide staining-based flow cytometric analysis (reference value: 3.87%); type: functional
# HCT-116 [8] = test: Induction of apoptosis in human HCT116 cells after 48 hrs by Annexin V-FITC/propidium iodide staining-based flow cytometric analysis; type: functional, cell-based
# HCT-116 [9] = test: Induction of apoptosis in human HCT116 cells assessed as necrotic cells at 500 nM after 48 hrs by Annexin V-FITC/propidium iodide staining-based flow cytometric analysis (reference value: 5.23%); type: functional
# THP-1 = test: Antiproliferative activity against human THP1 cells after 96 hrs by MTT assay; type: functional, cell-based; details: THP-1, 96 h
# [10] = Oral bioavailability in ICR mouse at 30 mg/kg measured after 0.083 to 24 hrs by LC/MS/MS analysis; type: ADME, organism-based; details: in vivo; procedure, shortened: as §1
# [11] = Drug concentration in human HCT116 cells assessed per million cells at 25 uM after 1 hr by LC/MS/MS analysis; type: ADME, cell-based; details: hct-116, 1 h
# Procedure, shortened: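 HCT116 cells seeded overnight, exposed 1 h to 25 μM compound in 4 wells, washed three times with PBS; one well trypsinized for cell count, three scraped, sonicated, acetonitrile-extracted, LC/MS/MS; nmol per million cells = concentration × total volume / cell number.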
# DU-145 = test: Antiproliferative activity against human DU145 cells after 96 hrs by MTT assay; type: functional, cell-based; details: DU-145, 96 h
# K562 = test: Antiproliferative activity against human K562 cells after 96 hrs by MTT assay; type: functional, cell-based; details: K562, 96 h
# [12] = biological target: Serine/threonine-protein kinase mTOR (Homo sapiens, UniProt P42345); test: Inhibition of recombinant human N-terminal FLAG-tagged mTOR (1362 to end amino acids) using ULight-4E-BP1 as substrate incubated for 1 hr by LANCE Ultra assay
# Procedure, shortened: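 mTOR protein, compound, ULight-4E-BP1 (Thr37/46) peptide and ATP in kinase buffer, 30 min at room temperature. LANCE detection buffer with EDTA and Eu-anti-phospho-4E-BP1 (Thr37/46) antibody added, then 1 h equilibration at room temperature. TR-FRET read; IC50 by curve fitting.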
# [13] = Mutagenicity in Salmonella typhimurium TA102 at 5 to 500 ug/plate in presence of s9 mix by Ames test; type: toxicity, subcellular; details: salmonella enterica subsp. enterica serovar typhimurium; procedure, shortened: as §3
# [14] = Mutagenicity in Salmonella typhimurium TA100 at 5 to 500 ug/plate in absence of s9 mix by Ames test; type: toxicity; details: salmonella enterica subsp. enterica serovar typhimurium; procedure, shortened: as §3
# [15] = Clearance in ICR mouse at 3 mg/kg, iv measured after 0.033 to 24 hrs by LC/MS/MS analysis; type: ADME, organism-based; details: in vivo; procedure, shortened: as §2
# [16] = Mutagenicity in Salmonella typhimurium TA98 at 5 to 500 ug/plate in presence of s9 mix by Ames test; type: toxicity, subcellular; details: salmonella enterica subsp. enterica serovar typhimurium; procedure, shortened: as §3
# [17] = Tmax in ICR mouse at 3 mg/kg, iv measured after 0.033 to 24 hrs by LC/MS/MS analysis; type: ADME, organism-based; details: in vivo; procedure, shortened: as §1
# Histone deacetylase 4 = Histone deacetylase 4 (Homo sapiens, UniProt P56524); test: Inhibition of recombinant human full length HDAC4 expressed in baculovirus infected Sf9 insect cells using Ac-peptide as substrate preincubated for 15 mins followed by substrate addition and measured after 1 hr
# Procedure, shortened: (§4)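 Recombinant HDAC isoforms mixed with serially diluted compound in assay buffer for 15 min at room temperature. Ac-peptide substrate then added and incubated 1 h at room temperature. Signal read on a plate reader; IC50 by curve fitting.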
# [18] = Mutagenicity in Salmonella typhimurium TA1535 at 5 to 500 ug/plate in absence of s9 mix by Ames test; type: toxicity; details: salmonella enterica subsp. enterica serovar typhimurium; procedure, shortened: as §3
# Histone deacetylase 8 = Histone deacetylase 8 (Homo sapiens, UniProt Q9BY41); test: Inhibition of recombinant human full length C-terminal His-tagged HDAC8 expressed in baculovirus infected Sf9 insect cells using Ac-peptide as substrate preincubated for 15 mins followed by substrate addition and measured after 1 hr; procedure, shortened: as §4
# [19] = AUC (0 to infinity) in ICR mouse at 3 mg/kg, iv measured after 0.033 to 24 hrs by LC/MS/MS analysis; type: ADME, organism-based; design: dose 3 mg/kg, time infinity, route intravenous; details: in vivo; procedure, shortened: as §2
# MCF7 = test: Antiproliferative activity against human MCF7 cells after 96 hrs by MTT assay; type: functional, cell-based; details: MCF7, 96 h
# [20] = Mutagenicity in Salmonella typhimurium TA102 at 5 to 500 ug/plate in absence of s9 mix by Ames test; type: toxicity; details: salmonella enterica subsp. enterica serovar typhimurium; procedure, shortened: as §3
# Capan-2 = test: Antiproliferative activity against human Capan2 cells after 96 hrs by MTT assay; type: functional, cell-based; details: Capan-2, 96 h
# [21] = biological target: Phosphatidylinositol 4,5-bisphosphate 3-kinase catalytic subunit gamma isoform (Homo sapiens, UniProt P48736); test: Inhibition of recombinant human His-tagged PIK3CG expressed in baculovirus expression system using PIP2 as substrate incubated for 1 hr by ADP-glo assay
# Procedure, shortened: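 Recombinant PI3Kβ, -γ or -δ, serially diluted compound, PIP2 substrate and ATP combined in kinase buffer. Incubated 1 h at room temperature in the dark, then stopped with ADP-Glo reagent. Luminescence read after kinase detection reagent; IC50 by curve fitting.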
# Sequence of Histone deacetylase 8 (Q9BY41 whole entry): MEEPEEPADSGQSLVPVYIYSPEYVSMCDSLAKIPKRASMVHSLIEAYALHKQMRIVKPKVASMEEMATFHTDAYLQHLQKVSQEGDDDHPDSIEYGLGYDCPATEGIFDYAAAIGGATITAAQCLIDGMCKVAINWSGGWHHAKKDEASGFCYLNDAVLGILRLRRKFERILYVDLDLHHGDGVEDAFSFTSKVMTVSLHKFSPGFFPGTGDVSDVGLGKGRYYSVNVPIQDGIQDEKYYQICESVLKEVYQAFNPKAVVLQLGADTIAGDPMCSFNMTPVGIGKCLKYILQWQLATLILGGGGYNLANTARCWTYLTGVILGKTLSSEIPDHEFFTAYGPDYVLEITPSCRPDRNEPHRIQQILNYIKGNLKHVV
# Sequence of Histone deacetylase 4 (P56524 whole entry, canonical isoform): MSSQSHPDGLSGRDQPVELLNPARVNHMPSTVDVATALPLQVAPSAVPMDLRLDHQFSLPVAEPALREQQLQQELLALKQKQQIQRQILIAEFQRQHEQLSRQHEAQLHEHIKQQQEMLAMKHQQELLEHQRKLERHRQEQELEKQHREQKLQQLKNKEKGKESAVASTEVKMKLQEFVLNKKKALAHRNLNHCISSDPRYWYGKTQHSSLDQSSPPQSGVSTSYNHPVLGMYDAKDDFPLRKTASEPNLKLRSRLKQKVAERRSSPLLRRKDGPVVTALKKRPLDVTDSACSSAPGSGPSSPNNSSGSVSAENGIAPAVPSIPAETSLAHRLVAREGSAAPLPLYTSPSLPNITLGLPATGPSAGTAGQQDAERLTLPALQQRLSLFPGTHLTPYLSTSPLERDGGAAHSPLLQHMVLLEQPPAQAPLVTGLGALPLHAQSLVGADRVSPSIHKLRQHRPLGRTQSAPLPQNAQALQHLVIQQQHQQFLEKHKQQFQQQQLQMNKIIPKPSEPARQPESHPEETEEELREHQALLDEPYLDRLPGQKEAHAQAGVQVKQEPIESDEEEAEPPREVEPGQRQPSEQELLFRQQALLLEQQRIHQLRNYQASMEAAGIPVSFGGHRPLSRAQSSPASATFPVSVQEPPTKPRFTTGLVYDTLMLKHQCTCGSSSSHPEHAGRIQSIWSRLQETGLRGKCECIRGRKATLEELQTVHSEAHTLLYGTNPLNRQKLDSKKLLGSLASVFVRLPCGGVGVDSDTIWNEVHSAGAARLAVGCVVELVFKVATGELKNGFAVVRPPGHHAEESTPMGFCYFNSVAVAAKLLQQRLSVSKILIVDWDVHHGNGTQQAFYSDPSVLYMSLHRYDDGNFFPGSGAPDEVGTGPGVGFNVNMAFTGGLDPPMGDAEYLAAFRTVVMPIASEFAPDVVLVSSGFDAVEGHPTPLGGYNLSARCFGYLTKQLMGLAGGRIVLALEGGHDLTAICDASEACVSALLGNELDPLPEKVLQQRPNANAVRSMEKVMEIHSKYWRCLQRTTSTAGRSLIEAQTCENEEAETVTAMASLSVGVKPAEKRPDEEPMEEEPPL
# Sequence of Phosphatidylinositol 4,5-bisphosphate 3-kinase catalytic subunit gamma isoform (P48736 whole entry, canonical isoform): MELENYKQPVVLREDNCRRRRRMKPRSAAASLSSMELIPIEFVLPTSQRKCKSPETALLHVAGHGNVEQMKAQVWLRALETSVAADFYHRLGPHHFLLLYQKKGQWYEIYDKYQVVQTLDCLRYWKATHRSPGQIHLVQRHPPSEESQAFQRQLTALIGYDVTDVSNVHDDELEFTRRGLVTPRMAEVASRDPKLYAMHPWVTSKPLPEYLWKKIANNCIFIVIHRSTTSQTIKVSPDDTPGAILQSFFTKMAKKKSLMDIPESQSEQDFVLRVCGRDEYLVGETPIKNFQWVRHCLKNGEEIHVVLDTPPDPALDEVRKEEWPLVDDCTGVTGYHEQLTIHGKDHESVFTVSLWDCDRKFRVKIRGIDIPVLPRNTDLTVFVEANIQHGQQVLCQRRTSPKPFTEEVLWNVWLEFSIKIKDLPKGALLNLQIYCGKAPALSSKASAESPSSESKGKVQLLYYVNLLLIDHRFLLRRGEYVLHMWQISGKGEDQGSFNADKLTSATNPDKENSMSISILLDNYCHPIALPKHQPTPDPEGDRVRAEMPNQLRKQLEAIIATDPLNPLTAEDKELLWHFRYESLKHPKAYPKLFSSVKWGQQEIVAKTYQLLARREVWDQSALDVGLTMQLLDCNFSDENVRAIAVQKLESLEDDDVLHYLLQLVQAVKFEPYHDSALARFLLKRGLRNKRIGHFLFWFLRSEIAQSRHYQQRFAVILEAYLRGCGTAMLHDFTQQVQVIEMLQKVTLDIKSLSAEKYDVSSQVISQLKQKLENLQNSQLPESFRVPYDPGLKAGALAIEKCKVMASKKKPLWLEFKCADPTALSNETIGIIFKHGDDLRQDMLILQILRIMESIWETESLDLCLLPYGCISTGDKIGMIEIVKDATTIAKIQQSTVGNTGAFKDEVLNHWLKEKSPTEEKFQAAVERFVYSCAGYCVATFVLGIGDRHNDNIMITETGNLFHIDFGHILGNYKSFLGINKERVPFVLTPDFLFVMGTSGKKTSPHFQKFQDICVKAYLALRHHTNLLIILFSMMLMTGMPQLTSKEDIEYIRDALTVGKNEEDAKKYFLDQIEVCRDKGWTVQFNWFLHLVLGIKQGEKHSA
SMILES,IC50 (Huh-7),Tmax [1],Vd [2],Activity [3],IC50 (U-87 MG),Activity [4],Activity [5],Activity (HCT-116 [6]),Activity (HCT-116 [7]),Activity (HCT-116 [8]),Activity (HCT-116 [9]),IC50 (THP-1),Drug metabolism [11],IC50 (DU-145),IC50 (K562),IC50 [12],Activity [13],Activity [14],clearance [15],Activity [16],further results
COc1ccc(-c2cc(OCCN(C)c3ncc(C(=O)NO)cn3)c3ncnc(C)c3c2)cn1,0.24 µM,108 min,50 L/kg,Non-Toxic,0.34 µM,Non-Toxic,Non-Toxic,24.4%,5.89%,Dose-dependent effect,2.82%,0.91 µM,Metabolite_Detected,0.066 µM,1.2 µM,6.26 µM,Non-Toxic,Non-Toxic,21.1 L/h/kg,Non-Toxic,F [10]: 1.7%; Tmax [17]: 1.8 min; IC50 (Histone deacetylase 4): 0.972 µM; Activity [18]: Non-Toxic; IC50 (Histone deacetylase 8): 0.012 µM; AUC [19]: 0.143 µg·h/mL; IC50 (MCF7): 1.1 µM; Activity [20]: Non-Toxic; IC50 (Capan-2): 0.27 µM; IC50 [21]: 0.467 µM
COc1ncc(-c2cc(OCCCCCCC(=O)NO)c3ncnc(C)c3c2)cc1F,2.5 µM,18 min,2.57 L/kg,Non-Toxic,3.2 µM,Non-Toxic,Non-Toxic,10.3%,5.48%,Dose-dependent effect,3.64%,5.4 µM,Metabolite_Detected,0.54 µM,6.8 µM,2.86 µM,Non-Toxic,Non-Toxic,5.4 L/h/kg,Non-Toxic,bioavailability ([10]; ICR): 4.2%; Tmax [17]: 1.8 min; IC50 (Histone deacetylase 4): > 1 µM; Activity [18]: Non-Toxic; IC50 (Histone deacetylase 8): 0.018 µM; AUC(0-inf) ([19]; ICR): 0.558 µg·h/mL; IC50 (MCF7): 2 µM; Activity [20]: Non-Toxic; IC50 (Capan-2): 0.43 µM; IC50 [21]: 0.067 µM
